From ChEMBL document CHEMBL1123712, “Synthesis and biological activity of novel calcium channel blockers: 2,5-dihydro-4-methyl-2-phenyl-1,5-benzothiazepine-3-carboxylic acid esters and 2,5-dihydro-4-methyl-2-phenyl-1,5-benzodiazepine-3-carboxylic acid esters” (J Med Chem, 1987) come the findings set out here.

The species entered for one assay is Oryctolagus cuniculus. The assay can be described thus: Calcium channel blocking activity in rabbit. It counts as functional. Put shortly: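 Thoracic aorta strips from male New Zealand rabbits (1.8–2.4 kg) in Krebs PSS at 37 °C, gassed 95% O2/5% CO2, pH 7.35. Contracted with high-K+ (100 mM KCl, NaCl reduced equimolar) Krebs. At plateau tension, increasing concentrations added cumulatively. Relaxation normalized to initial tension. IC50 by logit transformation of concentration-response curves.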

The subject of assay [1] is Rattus norvegicus. Nature of the assay: Percent decrease in blood pressure in hypertensive rat at 16 mg/kg po. The class given is functional. The procedure, abridged: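 Spontaneously hypertensive rats dosed orally. Blood pressure read-out expressed as percent decrease. Test agents were given […] po.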
Assay [2] relates to Rattus norvegicus. The assay can be described thus: Percent decrease in blood pressure in hypertensive rat at 60 mg/kg po. The class given is functional. Put shortly: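 Spontaneously hypertensive rats dosed orally. Read-out was percent fall in blood pressure.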
Assay [3] has as its target Voltage-dependent L-type calcium channel subunit alpha-1C (Canis lupus familiaris). Nature of the assay: Reduction in amplitude of calcium-dependent slow-response action potential by blocking voltage sensitive calcium channel.

The IC50 is the concentration that gives 50% inhibition. Turning to `CO/C(O)=C1\C(C)=Nc2ccccc2SC1c1ccccc1C(F)(F)F` (stereo unspecified), the 50% inhibitory concentration (IC50) in the assay listed under Oryctolagus cuniculus was found to be 12 µM.

On to `CO/C(O)=C1\C(C)=Nc2ccccc2SC1c1ccc(OC)cc1` (stereo unspecified), for which the half-maximal inhibitory concentration (IC50) in the assay listed under Oryctolagus cuniculus worked out at 22 µM.

Take `COC(=O)C1=C(C)NC(C)=C(C(=O)OC)C1c1ccccc1[N+](=O)[O-]` [NIFEDIPINE]: the Decrease in the assay on Rattus norvegicus [1] was found to be 25%. The concentration for half-maximal inhibition (IC50) in the assay listed under Oryctolagus cuniculus worked out at 0.001 µM.

For `CO/C(O)=C1\C(C)=Nc2ccccc2SC1c1ccccc1` (stereo unspecified), the half-maximal inhibitory concentration (IC50) in the assay filed under Oryctolagus cuniculus amounted to 1.7 µM.

As for `CCO/C(O)=C1\C(C)=Nc2ccccc2SC1c1cccc([N+](=O)[O-])c1` (stereo unspecified), in the assay filed under Oryctolagus cuniculus, the half-maximal inhibitory concentration (IC50) turned out to be 0.4 µM.

`COC(=O)C1=C(C)N(CCN(C)C)c2ccccc2SC1c1cccc([N+](=O)[O-])c1` (stereo unspecified): in the assay filed under Oryctolagus cuniculus, the half-inhibitory concentration (IC50) is 1.1 µM.

In the assay with Rattus norvegicus [2], `COc1ccc([C@@H]2Sc3ccccc3N(CCN(C)C)C(=O)[C@@H]2OC(C)=O)cc1` [DILTIAZEM] came in with a Decrease of 10%. For the same molecule, in the assay listed under Oryctolagus cuniculus, the half-inhibitory concentration (IC50) was determined as 1 µM.

Take `CCO/C(O)=C1\C(C)=Nc2ccccc2NC1c1cccc([N+](=O)[O-])c1` (stereo unspecified): the IC50 in the assay filed under Oryctolagus cuniculus was determined as 1.6 µM.

Regarding `CC1=Nc2ccccc2SC(c2cccc([N+](=O)[O-])c2)/C1=C(\O)OC(C)C` (stereo unspecified), the 50% inhibitory concentration (IC50) in the assay filed under Oryctolagus cuniculus came out at 0.5 µM.

For `CO/C(O)=C1\C(C)=Nc2ccccc2SC1c1ccc([N+](=O)[O-])cc1` (stereo unspecified), the IC50 in the assay listed under Oryctolagus cuniculus amounted to 3 µM.

Turning to `CO/C(O)=C1\C(C)=Nc2ccccc2SC1c1cccc([N+](=O)[O-])c1` (stereo unspecified), the half-maximal inhibitory concentration (IC50) in assay [3] turned out to be 0.14 µM; in the assay listed under Oryctolagus cuniculus, 1.2 µM.

Regarding `CO/C(O)=C1\C(C)=Nc2ccccc2S(=O)(=O)C1c1ccccc1` (stereo unspecified), the IC50 in the assay filed under Oryctolagus cuniculus was found to be 10 µM.

Consider `CO/C(O)=C1\C(C)=Nc2ccccc2SC1c1ccccc1[N+](=O)[O-]` (stereo unspecified), for which the IC50 in the assay listed under Oryctolagus cuniculus was found to be 0.3 µM.
